In ChEMBL document CHEMBL4190281, “Azacyclo-indoles and Phenolics from the Flowers of Juglans regia” (J Nat Prod, 2017):
pIC50: −log10 of the molar value.

Experiments:
[1] = tested on: HCT-116; assay: Growth inhibition of human HCT116 cells after 96 hrs by MTT assay; type: functional, cell-based; settings: HCT-116, 96 h
How it was run: (§1)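 Cancer cell lines exposed continuously to each sample for 96 h; growth read by MTT assay. IC50, the concentration inhibiting cell growth by 50%, taken as the mean of three replicates. Taxol and NK109 served as positive controls.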

[2] = tested on: HepG2; assay: Growth inhibition of human HepG2 cells after 96 hrs by MTT assay; type: functional, cell-based; settings: HepG2, 96 h
[3] = tested on: BGC-823; assay: Growth inhibition of human BGC823 cells after 96 hrs by MTT assay; type: functional, cell-based; settings: BGC-823, 96 h; how it was run: as §1
[4] = tested on: NCI-H1650; assay: Growth inhibition of human NCI-H1650 cells after 96 hrs by MTT assay; type: functional, cell-based; settings: NCI-H1650, 96 h; how it was run: as §1
[5] = tested on: A2780; assay: Growth inhibition of human A2780 cells after 96 hrs by MTT assay; type: functional, cell-based; settings: A2780, 96 h; how it was run: as §1
[6] = Cytotoxicity against rat IEC-6 cells assessed as survival rate at 10 uM after 48 hrs by MTT assay relative to control; type: cell-based; settings: read-out: Survival
How it was run: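 MTT read-out of viability in normal IEC-6 intestinal cells co-incubated with compound at 10 μM; readings at 0, 24 and 48 h of coculture (n = 5); survival expressed against a blank control group.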

Structure (SMILES)	pIC50 [1]	pIC50 [2]	pIC50 [3]	pIC50 [4]	pIC50 [5]	viability at 48 h, 10 µM [6] [%]
Nc1ncnc2c1ncn2[C@@H]1CCC(=O)c2c(O)ccc(O)c21	< 5.00	< 5.00	< 5.00	< 5.00	< 5.00	
O=Cc1ccc2n1CCc1c([nH]c3ccccc13)C2	5.54	5.73	5.64	5.54	6.02	79.6
O=C1CC[C@@H]2c3c([nH]c4ccccc34)CCN12	< 5.00	< 5.00	< 5.00	< 5.00	< 5.00	
O=C1CC[C@@H](c2c[nH]c3ccccc23)c2c(O)ccc(O)c21	< 5.00	< 5.00	< 5.00	< 5.00	< 5.00	
CCOCc1ccc(C=O)n1CCc1ccc(O)cc1	< 5.00	< 5.00	< 5.00	< 5.00	< 5.00	
Nc1ncnc2c1ncn2[C@H]1CCC(=O)c2c(O)ccc(O)c21	< 5.00	< 5.00	< 5.00	< 5.00	< 5.00	
O=C1CC[C@H]2c3c([nH]c4ccccc34)CCN12	< 5.00	< 5.00	< 5.00	< 5.00	< 5.00	
CC(=O)O[C@H]1C(=O)[C@@]2(C)[C@H]([C@H](OC(=O)c3ccccc3)[C@]3(O)C[C@H](OC(=O)[C@H](O)[C@@H](NC(=O)c4ccccc4)c4ccccc4)C(C)=C1C3(C)C)[C@]1(OC(C)=O)CO[C@@H]1C[C@@H]2O [PACLITAXEL]	9.70		9.22	< 6.00	7.69	
Nc1ncnc2c1ncn2C1CCC(=O)c2c(O)ccc(O)c21 (racemic)	< 5.00	< 5.00	< 5.00	< 5.00	< 5.00	
O=C1CCC(c2c[nH]c3ccccc23)c2c(O)ccc(O)c21 (racemic)	< 5.00	< 5.00	< 5.00	< 5.00	< 5.00	
O=C1CCC2c3c([nH]c4ccccc34)CCN12 (racemic)	< 5.00	< 5.00	< 5.00	< 5.00	< 5.00	
COc1ccc2c(c[n+](C)c3c4cc5c(cc4ccc23)OCO5)c1O	5.40	5.92	5.74	5.76	6.05	

Continued, in another order:

pIC50 [1]	pIC50 [2]	pIC50 [3]	pIC50 [4]	pIC50 [5]	Structure (SMILES)	viability at 48 h, 10 µM [6] [%]
< 5.00	< 5.00	< 5.00	< 5.00	< 5.00	Nc1ncnc2c1ncn2C1CCC(=O)c2cccc(O)c21 (racemic)	
< 5.00	< 5.00	< 5.00	< 5.00	< 5.00	Nc1ncnc2c1ncn2[C@@H]1CCC(=O)c2cccc(O)c21	
< 5.00	< 5.00	< 5.00	< 5.00	< 5.00	NC(=O)C1CCC(=O)c2cccc(O)c2N1 (racemic)	
< 5.00	< 5.00	< 5.00	< 5.00	< 5.00	Nc1ncnc2c1ncn2[C@H]1CCC(=O)c2cccc(O)c21	
< 5.00	< 5.00	< 5.00	< 5.00	< 5.00	NC(=O)[C@@H]1CCC(=O)c2cccc(O)c2N1	
< 5.00	< 5.00	< 5.00	< 5.00	< 5.00	O=C1CC[C@H](c2c[nH]c3ccccc23)c2c(O)ccc(O)c21	
< 5.00	< 5.00	< 5.00	< 5.00	< 5.00	NC(=O)[C@H]1CCC(=O)c2cccc(O)c2N1	
